The text below walks through data of ChEMBL document CHEMBL1136987, “Synthesis and evaluation of sphingosine analogues as inhibitors of sphingosine kinases” (J Med Chem, 2009).

Activity calls are given as the source filed them. No cut-off for these calls is given here.

For orientation: inhibition means the change of the read-out against control, counted positive when it falls. Usually Ki stands for a measure of affinity in units of concentration, obtained from inhibition or displacement. Read a low Ki as a stronger hold on the target. For orientation: IC50 means the concentration needed to halve the response being measured. Low readings indicate greater potency, high ones weaker potency.

Assay [1] deals with T1, Sphingosine kinase 1 (Homo sapiens, UniProt Q9NYA1). Nature of the assay: Inhibition of EGFP-fused human SPHK1 expressed in CHO cells at 10 uM. The class given is cell-based. The essentials: (§1)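 Enzyme source: lysates (40 µg protein) of CHO cells transiently transfected (Lipofectamine 2000) with human SPHK1 (EGFP fusion) or SPHK2 plasmid. Compound at 10 µM in sphingosine kinase buffer with sphingosine-BSA complex (1 mM stock) and cold plus γ-[32P]ATP; 30 min at 37 °C. Lipids extracted with acidified chloroform/methanol, run on TLC, phosphorimaged; triplicate lanes per tube.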
T1 sequence (Q9NYA1 whole entry, the tested form may be a part): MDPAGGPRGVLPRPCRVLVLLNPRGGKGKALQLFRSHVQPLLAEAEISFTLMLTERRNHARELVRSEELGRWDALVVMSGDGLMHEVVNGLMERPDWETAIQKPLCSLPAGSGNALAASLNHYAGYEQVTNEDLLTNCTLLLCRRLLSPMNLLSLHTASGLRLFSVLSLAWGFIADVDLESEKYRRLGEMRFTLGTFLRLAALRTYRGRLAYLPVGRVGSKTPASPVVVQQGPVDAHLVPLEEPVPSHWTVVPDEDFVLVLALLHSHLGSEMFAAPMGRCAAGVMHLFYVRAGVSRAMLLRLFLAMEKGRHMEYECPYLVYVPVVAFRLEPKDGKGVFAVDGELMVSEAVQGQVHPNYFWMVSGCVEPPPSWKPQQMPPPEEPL

The target of assay [2] is T2, Sphingosine kinase 2 (Homo sapiens) (UniProt Q9NRA0).
T2 sequence (whole entry): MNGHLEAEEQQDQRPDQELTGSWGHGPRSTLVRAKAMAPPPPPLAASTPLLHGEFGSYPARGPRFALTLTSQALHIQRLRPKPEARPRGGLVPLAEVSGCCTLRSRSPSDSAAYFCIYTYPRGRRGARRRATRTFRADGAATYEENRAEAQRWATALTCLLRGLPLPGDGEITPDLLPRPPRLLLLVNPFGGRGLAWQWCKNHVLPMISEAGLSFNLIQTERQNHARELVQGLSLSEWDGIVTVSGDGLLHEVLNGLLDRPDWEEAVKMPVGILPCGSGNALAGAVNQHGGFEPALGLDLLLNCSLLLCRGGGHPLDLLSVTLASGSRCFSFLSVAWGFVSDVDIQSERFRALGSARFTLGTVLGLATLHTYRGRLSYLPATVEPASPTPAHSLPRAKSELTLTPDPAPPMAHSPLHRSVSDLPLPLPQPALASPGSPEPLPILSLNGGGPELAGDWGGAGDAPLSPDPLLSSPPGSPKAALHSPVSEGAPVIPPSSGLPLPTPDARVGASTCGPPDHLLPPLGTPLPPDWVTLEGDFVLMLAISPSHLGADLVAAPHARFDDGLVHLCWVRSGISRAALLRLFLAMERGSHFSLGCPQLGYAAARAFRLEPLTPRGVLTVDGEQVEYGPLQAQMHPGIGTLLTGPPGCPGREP
The assay is described as follows: Inhibition of human cloned SPHK2 expressed in CHO cells at 10 uM. The class given is cell-based. The essentials:
as §1

Assay [3] deals with T1, Sphingosine kinase 1. Nature of the assay: Effect on EGFP-fused human SPHK1 activity expressed in CHO cells at 10 uM relative to basal level. In kind it is cell-based. In a few lines: as §1
Assay [4] deals with T2, Sphingosine kinase 2 (Homo sapiens). The assay is described as follows: Effect on human cloned SPHK2 activity expressed in CHO cells at 10 uM relative to basal level. In kind it is cell-based. In a few lines:
as §1

Assay [5] addresses T1, Sphingosine kinase 1. The assay is described as follows: Inhibition of EGFP-fused human SPHK1 expressed in CHO cells using D-erythro-sphingosine as substrate by Michaelis-Menten plot. In a few lines:
(§2)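 Kinetics of huSPHK1 or huSPHK2 from transfected CHO lysates, with D-erythro-sphingosine as substrate, in the 32P-ATP TLC assay (30 min, 37 °C). Michaelis-Menten behaviour was used to derive Km for sphingosine and Ki for the inhibitors.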

Assay [6] deals with T1, Sphingosine kinase 1. The assay is described as follows: Inhibition of EGFP-fused human SPHK1 expressed in CHO cells. In kind it is cell-based. The essentials: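 SPHK1 from transfected CHO cell lysates (40 µg per tube), sphingosine-BSA and γ-[32P]ATP, 30 min at 37 °C. Compounds tested at 0, 10, 25, 50 and 100 µM. Radiolabelled S1P measured by TLC and phosphorimaging. IC50 obtained from triplicate experiments and reported as mean ± SD.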

The subject of assay [7] is U-937. Nature of the assay: Inhibition of basal sphingosine-1-phosphate levels in human U937 cells at 5 uM after 2 hrs by ELISA. In kind it is functional, cell-based. In a few lines:
(§3)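 Human monocytic U937 cells, stimulated or not with TNFα, were incubated with or without inhibitor at 5 µM for 2 h. Cellular S1P was quantified by competitive S1P ELISA (sensitivity 30 nM).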

Assay [8] concerns U-937. Nature of the assay: Inhibition of TNF-alpha-induced sphingosine-1-phosphate levels in human U937 cells at 5 uM after 2 hrs by ELISA. The class given is functional, cell-based. In a few lines:
as §3

Assay [9] deals with T1, Sphingosine kinase 1. Nature of the assay: Inhibition of human SPHK1 expressed in human U937 cells assessed as inhibition of endogenous sphingosine-1-phosphate levels at 5 uM after 2 hrs by ELISA. The class given is cell-based. The following applies: U-937. In a few lines: (§4)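 U937 cells transfected with huSPHK1 or huSPHK2 plasmid, then incubated with or without inhibitor at 5 µM for 2 h. Endogenous S1P was measured by competitive ELISA (sensitivity 30 nM).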

Assay [10] deals with T2, Sphingosine kinase 2 (Homo sapiens). Nature of the assay: Inhibition of human SPHK2 expressed in human U937 cells assessed as inhibition of endogenous sphingosine-1-phosphate levels at 5 uM after 2 hrs by ELISA. The class given is cell-based. The following applies: U-937. In a few lines:
as §4
(In an ELISA, binding on a coated surface is turned into a signal by an enzyme label.)

The subject of assay [11] is U-937. Nature of the assay: Antiproliferative activity against human U937 cells at 10 uM after 24 to 72 hrs by MTT assay. The class given is functional. In a few lines:
(§5)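 U937 or HL60 cells in RPMI 1640 with 10% FBS and 1% L-glutamine; 50 000 cells/well at 1 × 10^6 cells/mL. Compound at 10 µM, DMSO 0.5% of volume as vehicle control. Incubated 24, 48, 72 h at 37 °C, 5% CO2. MTT (4 mg/mL in RPMI) added for 2 h in dark, crystals dissolved in DMSO/glycine buffer, A570 read.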
On the technique in general: Formazan colour is commonly taken as a measure of viable cells.

For the next assay, the system named is HL-60. Nature of the assay: Antiproliferative activity against human HL60 cells at 10 uM after 24 to 72 hrs by MTT assay. In kind it is functional. In a few lines: as §5
For assay [12], the target named is Protein kinase C alpha type (Homo sapiens) (UniProt P17252). Nature of the assay: Inhibition of human PKCalpha at 100 uM by gel electrophoresis. The essentials:
(§6)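 PepTag nonradioactive assay: purified human PKCα with C1 peptide, PKC activator and reaction buffer. Inhibitor at 10, 25, 50, 75 or 100 µM, preincubated 2 min, then 30 min at 30 °C with enzyme. Stopped at 95 °C for 10 min.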

In a further assay the target is T3, Sphingosine kinase 2 (Homo sapiens, UniProt Q9NRA0).
T3 sequence (Q9NRA0 whole entry): T2 sequence (whole entry)
The assay is described as follows: Inhibition of human cloned SPHK2 expressed in CHO cells using D-erythro-sphingosine as substrate by Michaelis-Menten plot. In a few lines:
as §2

Assay [13] addresses Protein kinase C alpha type (Homo sapiens) (UniProt P17252). Nature of the assay: Inhibition of human PKCalpha at 50 uM by gel electrophoresis. In a few lines: as §6

For the compound `CCCCCCCCC#CC(=O)[C@@H]1COC(C)(C)N1C(=O)OC(C)(C)C`, the inhibition at Sphingosine kinase 1 [1] amounted to 15.2%; in [2] it was 37.2%. Also, the Activity at Sphingosine kinase 1 [3] was 84.8%; in assay [4], 62.8%.

Take `CCCCC#CC(=O)[C@H](CO)NC(=O)OC(C)(C)C`: the inhibition entry (on Sphingosine kinase 1 [1]; in assay [2]) was “inactive” each time. Further, the Activity is 106% on Sphingosine kinase 1 [3] and 117% in assay [4].

Regarding `CCCCCCCCCCCCCC#CC(=O)[C@H](CO)NC(=O)OC(C)(C)C`, the inhibition against Sphingosine kinase 1 [1] was 56.9%; in [2] it was 54.1%. In addition, on Sphingosine kinase 1 [5], the Ki was determined as 1 µM. For the same compound, the IC50 against Sphingosine kinase 1 [6] turned out to be 1.2 µM. The results for the Activity (on Sphingosine kinase 1 [3]; in [4]) were 43.1% and 45.9%, respectively. Besides, the outcome (with U-937 [7]; on Sphingosine kinase 1 [9]; in assay [10]; with U-937 [11]) was Active. Moreover, the outcome with U-937 [8] was inactive.

Consider `CCCCCCCCC#CC(=O)[C@H](CO)NC(=O)OC(C)(C)C`, for which, at Sphingosine kinase 1 [1], the inhibition was determined as 4.2%. For the same compound, the inhibition result in assay [2] was “inactive”. The Activity came out at 95.8% on Sphingosine kinase 1 [3] and 89.9% in [4].

In the case of `CCCCC#C[C@H](O)[C@H](CO)NC(=O)OC(C)(C)C`, the inhibition entry (at Sphingosine kinase 1 [1]; in [2]) was “inactive” throughout. Moreover, the Activity came to 117% on Sphingosine kinase 1 [3] and 111% in [4].

For `CCCCCCC(=O)[C@@H]1COC(C)(C)N1C(=O)OC(C)(C)C`, the inhibition against Sphingosine kinase 1 [1] came out at 4.71%. Moreover, the inhibition entry in [2] was “inactive”. Moreover, the Activity at Sphingosine kinase 1 [3] amounted to 95.3%; in [4], 126%.

Compound `CCCCCCCCCCCCCC#CC(=O)[C@@H]1COC(C)(C)N1C(=O)OC(C)(C)C` showed an inhibition on Sphingosine kinase 1 [1] of 54.7%. For the same compound, the inhibition entry in assay [2] was “inactive”. Also, affinity on Sphingosine kinase 1 [5] was put at a Ki of 3 µM. Besides, on Sphingosine kinase 1 [6], the IC50 came to 3.3 µM. Moreover, the Activity on Sphingosine kinase 1 [3] was 45.3%; in assay [4], 117%; in the assay on U-937 [11], 10%; in the assay on HL-60, 10%. For the same compound, the outcome (with U-937 [8]; at Sphingosine kinase 1 [9]; in assay [12]) was Active.

Compound `CCCCC#CC(=O)[C@@H]1COC(C)(C)N1C(=O)OC(C)(C)C` displayed an inhibition against Sphingosine kinase 1 [1] of 9.08%. Moreover, the inhibition result in [2] was “inactive”. The figures for the Activity (on Sphingosine kinase 1 [3]; in [4]) were 90.9% and 115%, respectively.

The compound `CCCCCCCCCCCCC/C=C/[C@@H](O)[C@H](CO)N(C)C` [DIMETHYLSPINGOSINE] yielded an inhibition in assay [2] of 33%. Further, the Ki at Sphingosine kinase 2 is 12.5 µM. The same compound yielded an Activity in [4] of 67%. The result (with U-937 [7]; in the assay with U-937 [8]; in assay [10]; in assay [13]) was Active.

Compound `CCCCCCCCCCCCCC#C[C@@H](O)[C@@H](N)CO` returned an inhibition against Sphingosine kinase 1 [1] of 24.4%. Besides, the inhibition result in [2] was “inactive”. The Activity on Sphingosine kinase 1 [3] was 75.6%; in assay [4] it was 152%.

Consider `CCCCC#C[C@@H](O)[C@@H](N)CO`, for which the inhibition result (on Sphingosine kinase 1 [1]; in assay [2]) was “inactive” in each case. Further, the Activity at Sphingosine kinase 1 [3] is 132%; in assay [4], 109%.

On Sphingosine kinase 1 [1], `CCCCCCCCC#C[C@@H](O)[C@@H](N)CO` came in with an inhibition of 13.7%. In assay [2], the inhibition entry is “inactive”. Also, the Activity at Sphingosine kinase 1 [3] came to 86.3%; in assay [4], 116%.

Turning to `CCCCCCCCCCCCCC#C[C@@H](O)[C@@H]1COC(C)(C)N1C(=O)OC(C)(C)C`, the inhibition entry (on Sphingosine kinase 1 [1]; in assay [2]) was “inactive” each time. Moreover, the Activity on Sphingosine kinase 1 [3] is 112%; in assay [4], 123%.
